Results gathered from unrelated publications.

SMILES | test system | conditions | half-life
CCc1cc(C(=O)NC)c2nccc(N3CCc4c(cc(Cn5ccnc5)cc4-c4cn(C)nc4C(F)(F)F)C3=O)c2c1 | male CD-1 mouse, plasma | oral, 150 mg/kg | 1.6 h
CC[C@H](C)[C@@H]1NC(=O)[C@@](C)(NC(=O)[C@H](CCCNC(=N)N)NC(=O)[C@H](CC(C)C)NC(=O)[C@@H](NC(=O)[C@H](CCC(N)=O)NC(=O)[C@H](CC(C)C)NC(C)=O)[C@@H](C)O)CCCC=CCCC[C@@](C)(C(=O)N[C@@H](CC(C)C)C(=O)N[C@@H](Cc2ccc3ccccc3c2)C(N)=O)NC(=O)[C@H](CCCNC(=N)N)NC(=O)[C@H](CCC(N)=O)NC1=O | male BALB/c mouse, plasma | intravenous, 15 mg/kg | 1.8 h
COc1ccc2nccc(N3CCc4c(cc(Cn5ccnc5)cc4-c4cn(C)nc4C(F)(F)F)C3=O)c2c1 | male CD-1 mouse, plasma | oral, 50 mg/kg | 0.8 h
O=C(NCCN1CCCC1)c1cc(-c2ccc(CN3CCOCC3)cc2)nc2ccc(F)cc12 | female NMRI mouse, blood | oral, 3 mg/kg | 19 h
CC=Cc1ccc(O)c(OC)c1 | mouse, brain | intranasal, 100 mg/kg | 0.294 h
COc1cc(OC)c2nccc(N3CCc4c(cc(Cn5ccnc5)cc4-c4cn(C)nc4C(F)(F)F)C3=O)c2c1 | male CD-1 mouse, plasma | oral, 50 mg/kg | 0.7 h
C=C(C[C@H](N)C(=O)O)C(=O)NCc1ccc(F)cc1 | male CD-1 mouse, plasma | intravenous, 2.5 mg/kg | 0.8 h
OC[C@H]1O[C@@H](c2ccc(Cl)c(Cc3ccc(O[C@H]4CCOC4)cc3)c2)[C@H](O)[C@@H](O)[C@@H]1O | CD-1 mouse, plasma | oral, 10 mg/kg | 0.5 h
CC(C)(C)c1ccc(O)c(CN(Cc2cc(C(C)(C)C)ccc2O)C2CCC(NC(N)=O)CC2)c1 (stereo not drawn) | male C57BL/6 mouse, plasma | oral, 10 mg/kg, single dose | 2.7 h
CN1CCC[C@H](CN2c3ccccc3Sc3ccccc32)C1.O=C(O)CCC(=O)O | mouse, plasma | oral, 64 mg/kg, single dose | 3.36 h
O=C(Nc1ccc(C(F)(F)F)cc1F)N1CCC(Cc2cccc(Oc3ccc(C(F)(F)F)cn3)c2)CC1 | male Swiss mouse, blood | oral, 1 mg/kg | 6 h
CNCCN(C)c1cc(C#N)cc(CCc2cc(C)cc(N)n2)c1 | male BALB/c mouse, brain | intravenous, 2 mg/kg | 24.8 h
O=C(Nc1ccc(Cl)c(Cl)c1)c1ccc(N2CCNCC2)c([N+](=O)[O-])c1 | male mouse, plasma | intravenous, 3 mg/kg | 3.6 h
CC1(C)CC[C@]2(C(=O)O)CC[C@]3(C)C(=CC[C@@H]4[C@@]5(C)C[C@@H](O)[C@H](OC(=O)/C=C/c6ccc(O)cc6)C(C)(C)[C@@H]5CC[C@]43C)[C@@H]2C1 (relative stereo) | mouse, plasma | intraperitoneal, 85 µmol/kg, single dose | 34.3 h
CC(C)Oc1c(NC(=O)c2ccc(NC(=O)[C@H](CC(N)=O)NC(=O)c3ccc(NC(=O)c4ccc(C#N)cc4)cc3)cc2)ccc(C(=O)Nc2ccc(C(=O)O)cc2)c1O | male CD-1 mouse, plasma | subcutaneous, 5 mg/kg, single dose | 1.65 h
Nc1ccc(-c2ccncc2)cc1NC(=O)N1CCCC1 | male C57BL/6 mouse, brain | intraperitoneal, 10 mg/kg | 0.462 h
C=CC(=O)N1C[C@H](n2c(C#CC3CC3)c(C(=O)N[C@H](C)c3ccccc3)c3c(N)ncnc32)C[C@@H]1C | male nude mouse, plasma | oral, 6.25 mg/kg, single dose | 2.15 h
COc1ccc(C(O)COc2ccc(-c3csc(-c4ccc(OCC(O)c5ccc(OC)c(OC)c5)cc4)n3)cc2)cc1OC (stereo not drawn) | C57BL/6 mouse, plasma | oral, 30 mg/kg | 4.3 h
Cn1cnc2c(F)c(Nc3ccc(Br)cc3Cl)c(C(=O)NOCCO)cc21 | nude mouse, tumour | oral, 5 mg/kg, single dose, tumour-bearing | 2.9 h
COC(=O)CN(CCCc1ccccc1)CC(=O)N[C@@H](Cc1c[nH]cn1)c1nc(C)no1 | male C57BL/6 mouse, plasma | intraperitoneal, 30 mg/kg | 0.1 h
CCc1cc(OC)c2nccc(N3CCc4c(cc(Cn5ccnc5)cc4-c4cn(C)nc4C(F)(F)F)C3=O)c2c1 | male CD-1 mouse, plasma | intravenous, 3 mg/kg | 0.9 h

SMILES | test system | conditions | half-life
NCC1CCN(c2nc(-c3ccncc3)nc3sc4c(c23)CCCC4)CC1 | female CD-1 mouse, plasma | intravenous, 10 mg/kg | 2.8 h
CNC(=O)c1cc(OC)cc2c(N3CCc4c(cc(Cn5ccnc5)cc4-c4cn(C)nc4C(F)(F)F)C3=O)ccnc12 | male CD-1 mouse, plasma | oral, 50 mg/kg | 1.1 h
Cc1ccc(NC(=O)c2ccc(CN3CCN(C)CC3)cc2)cc1Nc1nccc(-c2cncc(-c3oncc3C)c2)n1 | male C57BL/6 mouse, plasma | oral, 100 mg/kg/day | 2.6 h
Oc1nc2nonc2cc1Nc1c(F)c(F)c(C(F)(F)F)c(F)c1F | male C57BL/6 mouse, plasma | oral, 10 mg/kg | > 15 h
Cc1cc(Nc2ccc(S(F)(F)(F)(F)F)cc2)n2ccnc2n1 | male Swiss mouse, plasma | oral, 100 mg/kg, single dose | 5.8 h
Cc1nc(-c2cnc(NC(C)C)n(C)c2=O)ccc1Oc1ccnc(-c2cnn(C)c2)c1 | female mouse, plasma | oral, 7.5 mg/kg, single dose | 14 h
COc1ccc(NC(=O)N2CCCCN3[C@H](COCCC(=O)O)[C@H](c4ccc(C#Cc5ccccc5)cc4)[C@@H]3C2)cc1 | mouse, plasma | intravenous | 2 h
CCc1ccc(Cc2cc([C@@H]3O[C@H](CO)[C@@H](O)[C@H](O)[C@H]3O)cc3c2CCC3)cc1 | male C57BL/6 mouse, plasma | intravenous, 1 mg/kg | 2.9 h
CNC(=O)c1cc(Oc2ccc(NC(=O)Nc3ccc(Cl)c(C(F)(F)F)c3)c(F)c2)ccn1 | male mouse, plasma | oral, 10 mg/kg, single dose | 14.9 h
Cc1cc(C)cc(NC(=O)c2cnn(-c3ccc(C(C)C)cc3)c2C2CCNCC2)c1 | SCID mouse, plasma | oral, 50 mg/kg, single dose | ~2 h
Cc1noc(-c2ccc(CSCCC(=O)O)cc2)c1NC(=O)O[C@H](C)c1ccccc1Cl | mouse, plasma | intravenous, 5 mg/kg | 0.49 h
Cc1cc(NC(=O)c2cccc3cc(-c4cccc5[nH]nc(N)c45)ccc23)ccc1F | male CD-1 mouse, brain | oral, 10 mg/kg | 2.06 h
COc1nc(-c2cc(C)c(N[C@@H](C)c3cc(F)cc(F)c3)nn2)ccc1-n1cnc(C)c1 | male CD-1 mouse, plasma | oral, 5 mg/kg, single dose | 7.1 h
COc1ccc(NC(=O)N2CCCCN3[C@H](CO)[C@H](c4ccc(C#Cc5ccccc5)cc4)[C@@H]3C2)cc1 | mouse, plasma | intravenous | 3 h
CCOc1ccc(Cc2cc([C@@H]3O[C@H](CO)[C@@H](O)[C@H](O)[C@H]3O)ccc2Cl)cc1 | male C57BL/6 mouse, plasma | oral, 1 mg/kg | 3.7 h
COc1cc2c(Nc3ccc(Cl)c(Cl)c3F)ncnc2cc1OC[C@@H]1C[C@@H]2CN(C)C[C@@H]2C1 | FVB mouse, brain | oral, 70 mg/kg, single dose | 13.3 h
Cc1ccc2cncc(N3CCc4c(cc(Cn5ccnc5)cc4-c4cn(C)nc4C(F)(F)F)C3=O)c2c1 | male CD-1 mouse, plasma | oral, 50 mg/kg | 2 h
CCN1CCN(Cc2cc(NC(=O)c3ccc(C)c(-c4ccc5nc(NC(=O)C6CC6)cn5n4)c3)cc(C(F)(F)F)c2)CC1 | Swiss mouse, plasma | intravenous, 1 mg/kg | 3.7 h
Cc1noc([C@H](Cc2c[nH]cn2)NC(=O)CN(CCCc2ccccc2)CC(=O)O)n1 | male C57BL/6 mouse, plasma | intraperitoneal, 30 mg/kg | 0.233 h
COc1nc(-c2cc(C)c(N[C@@H](C)c3ccc(F)cc3)nn2)ccc1-n1cnc(C)c1 | male CD-1 mouse, plasma | intravenous, 1 mg/kg, single dose | 2.93 h
[Cl-].c1csc([I+]c2cccs2)c1 | mouse, plasma | intraperitoneal, 6 mg/kg | 0.08 h
